Reference: article PMC7564327 (Acta Pharmaceutica Sinica. B, 2020)

Key:
hOAT1 = target: T1, hOAT1 (Homo sapiens, UniProt Q4U2R8); test: Inhibition of 14C-PAH uptake in MDCK-hOAT1 cells; type: in vitro ADME; conditions: for inhibition of the activity of hOAT1: 100 μmol/L IPT, ISP, 100 μg/mL AD extract, substrate 14C-PAH
T1 sequence (Q4U2R8 1-563): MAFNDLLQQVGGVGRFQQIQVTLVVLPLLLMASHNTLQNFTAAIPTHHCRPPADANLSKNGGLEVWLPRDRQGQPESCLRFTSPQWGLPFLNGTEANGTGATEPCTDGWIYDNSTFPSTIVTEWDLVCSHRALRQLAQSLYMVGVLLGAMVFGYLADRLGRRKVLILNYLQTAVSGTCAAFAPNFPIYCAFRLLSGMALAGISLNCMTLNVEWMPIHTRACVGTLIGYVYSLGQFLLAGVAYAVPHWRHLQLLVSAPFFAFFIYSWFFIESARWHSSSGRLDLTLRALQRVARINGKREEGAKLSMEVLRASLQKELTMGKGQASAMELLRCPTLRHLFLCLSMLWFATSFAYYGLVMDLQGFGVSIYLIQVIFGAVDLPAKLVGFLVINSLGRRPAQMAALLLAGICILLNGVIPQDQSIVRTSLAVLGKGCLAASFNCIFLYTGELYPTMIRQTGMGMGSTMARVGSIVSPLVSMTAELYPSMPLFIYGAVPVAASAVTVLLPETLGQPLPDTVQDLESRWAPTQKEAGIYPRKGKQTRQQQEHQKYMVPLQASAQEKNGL
Outline: (§1)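 Test compounds were made as DMSO stocks (20 mmol/L, or 10 mg/mL for extract) and diluted in PBS to a final DMSO below 0.5%. Cells were exposed at 37 °C to probe plus or minus test compound. The probe was 5 μmol/L ¹⁴C-PAH for 5 min (hOAT1) or 50 nmol/L ³H-estrone sulfate for 2 min (hOAT3, hOATP2B1). Screens used 100 μmol/L (extract 100 mg/L); IC50 came from varied concentrations. Cells were then given three cold DPBS washes, lysed in 0.1 mol/L NaOH and read by scintillation counting. Data are mean ± SD, n = 3.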

[1] = Tissue distribution of TDE in mice; conditions: oral 20 mg/kg TDE with 20 mg/kg IPT, 20 mg/kg ISP or 200 mg/kg AD extract, 1, 2 and 4 h; for accumulation of TDE in kidney vs TDE alone / accumulation of TDE in liver vs TDE alone: P < 0.05
hOATP2B1 = target: T2, hOATP2B1 (Homo sapiens, UniProt O94956); test: Inhibition of 3H-ES uptake in HEK293-hOATP2B1 cells; type: in vitro ADME; conditions: 100 μmol/L IPT, ISP; substrate 3H-ES
T2 sequence (O94956 1-709): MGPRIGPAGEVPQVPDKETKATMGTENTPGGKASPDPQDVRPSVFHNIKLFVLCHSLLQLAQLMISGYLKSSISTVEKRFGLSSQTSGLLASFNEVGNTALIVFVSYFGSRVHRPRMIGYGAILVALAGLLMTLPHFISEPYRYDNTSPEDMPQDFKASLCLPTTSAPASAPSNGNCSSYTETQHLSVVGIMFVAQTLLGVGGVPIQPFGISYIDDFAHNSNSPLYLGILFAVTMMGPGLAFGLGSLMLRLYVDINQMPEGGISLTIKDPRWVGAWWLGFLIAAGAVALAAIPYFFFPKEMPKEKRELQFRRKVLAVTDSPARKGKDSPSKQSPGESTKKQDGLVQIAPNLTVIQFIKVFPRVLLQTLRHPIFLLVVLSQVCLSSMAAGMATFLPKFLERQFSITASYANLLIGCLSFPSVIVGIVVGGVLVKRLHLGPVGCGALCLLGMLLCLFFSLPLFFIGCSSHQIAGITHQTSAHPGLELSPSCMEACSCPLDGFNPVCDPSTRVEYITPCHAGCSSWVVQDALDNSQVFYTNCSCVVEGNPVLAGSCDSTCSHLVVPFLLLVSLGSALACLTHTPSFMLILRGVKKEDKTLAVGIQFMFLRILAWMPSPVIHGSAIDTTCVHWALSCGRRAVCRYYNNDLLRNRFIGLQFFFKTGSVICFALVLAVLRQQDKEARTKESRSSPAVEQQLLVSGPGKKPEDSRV
Outline: as §1

hOAT3 = target: T3, hOAT3 (Homo sapiens, UniProt Q8TCC7); test: Inhibition of 3H-ES uptake in S2-hOAT3 cells; type: in vitro ADME; conditions: for inhibition of the activity of hOAT3: 100 μmol/L IPT, ISP, 100 μg/mL AD extract, substrate 3H-ES
T3 sequence (Q8TCC7 1-542): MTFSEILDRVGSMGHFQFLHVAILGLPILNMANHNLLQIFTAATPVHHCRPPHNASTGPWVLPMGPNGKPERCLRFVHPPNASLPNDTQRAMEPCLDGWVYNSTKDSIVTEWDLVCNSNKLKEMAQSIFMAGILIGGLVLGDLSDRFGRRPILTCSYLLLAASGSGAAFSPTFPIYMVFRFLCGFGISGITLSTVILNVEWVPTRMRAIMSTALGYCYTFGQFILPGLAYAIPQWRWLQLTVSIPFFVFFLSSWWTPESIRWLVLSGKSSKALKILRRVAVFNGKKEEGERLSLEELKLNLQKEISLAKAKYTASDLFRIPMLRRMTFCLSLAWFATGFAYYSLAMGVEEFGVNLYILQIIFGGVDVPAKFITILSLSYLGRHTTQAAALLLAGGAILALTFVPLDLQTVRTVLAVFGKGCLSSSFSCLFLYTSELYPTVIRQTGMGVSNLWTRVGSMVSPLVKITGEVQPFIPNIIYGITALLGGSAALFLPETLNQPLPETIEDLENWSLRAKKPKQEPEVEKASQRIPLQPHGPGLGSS
Outline: as §1

mice liver slices = test: In vitro uptake of TDE in mice liver slices; type: in vitro ADME, Kunming mice; conditions: mice liver slices, TDE 10 μmol/L
Outline: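 Kunming mice (20–25 g, fasted 12 h) were anaesthetised with urethane, and kidney or liver was decapsulated into ice-cold oxygenated buffer at pH 7.5. Slices of about 30 mg were preincubated 5 min under carbogen at 4 or 37 °C. They were then incubated with 10 μmol/L test compound for 5, 10 or 30 min, with or without reference OAT1/OAT3 or OATP inhibitors or co-ingredients. Slices were then washed, blotted, weighed and homogenised, then extracted with methanol and an internal standard for HPLC–MS.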

mOatp1a1 = test: qRT-PCR of mOatp1a1 mRNA in liver of treated mice; type: in vivo; conditions: mice given 20 mg/kg TDE with 20 mg/kg IPT, ISP or 200 mg/kg AD extract, 4 h

| Compound | IC50 (hOAT1) | inhibition of the activity of hOAT1 (hOAT1) | concentration of TDE in blood vs TDE alone [1] | concentration of TDE in brain vs TDE alone [1] | accumulation of TDE in kidney vs TDE alone [1] | accumulation of TDE in liver vs TDE alone [1] | inhibition to hOATP2B1 (hOATP2B1) | IC50 (hOAT3) | inhibition of the activity of hOAT3 (hOAT3) | effect on the uptake of TDE in liver slices (mice liver slices) | mRNA level of mOatp1a1 decreased to, compared to TDE alone (mOatp1a1) |
| --- | --- | --- | --- | --- | --- | --- | --- | --- | --- | --- | --- |
| CC(C)=CCOc1c2ccoc2cc2oc(=O)ccc12 [ISP, isoimperatorin] | 26.8 µM | significantly inhibited | significantly enhanced | significantly enhanced | significantly decreased | significantly decreased | weak or no inhibition | 11.7 µM | significantly inhibited | significant inhibition | 37% |
| CC(C)=CCOc1c2occc2cc2ccc(=O)oc12 [IPT, imperatorin] | 31.7 µM | significantly inhibited | significantly enhanced | significantly enhanced | significantly decreased | significantly decreased | weak or no inhibition | 2.74 µM | significantly inhibited | significant inhibition | 22% |
